# Assay results gathered from unrelated publications.
# Each line is one published result; the experiments were not run side by side.
# Target: Serine/threonine-protein kinase 17A (STK17A, Homo sapiens, UniProt Q9UEE5)
# Sequence (Q9UEE5 1-414, as in one of the studies): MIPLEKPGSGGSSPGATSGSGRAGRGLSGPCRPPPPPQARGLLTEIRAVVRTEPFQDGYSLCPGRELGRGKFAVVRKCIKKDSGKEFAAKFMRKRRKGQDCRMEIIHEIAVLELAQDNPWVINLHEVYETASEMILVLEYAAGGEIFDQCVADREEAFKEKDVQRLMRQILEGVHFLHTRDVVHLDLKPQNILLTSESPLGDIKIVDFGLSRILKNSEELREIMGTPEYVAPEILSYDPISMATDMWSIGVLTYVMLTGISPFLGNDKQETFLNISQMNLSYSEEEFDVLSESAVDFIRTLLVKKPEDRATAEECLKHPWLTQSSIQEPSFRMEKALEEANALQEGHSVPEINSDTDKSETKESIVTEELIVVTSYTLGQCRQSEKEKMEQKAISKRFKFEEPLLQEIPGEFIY
Structure (SMILES),read-out,method,concentration,remaining binding
O=S(=O)(NC1CCC(c2cc(F)ccc2F)(S(=O)(=O)c2ccc(Cl)cc2)CC1)C(F)(F)F (stereo not shown),cell-free assay,competition with immobilised ligand,1 µM,86%
O=C(c1ccc(Nc2ncc(Cl)c(-c3ccc(Cl)s3)n2)cc1)N1CCC(N2CCCC2)CC1,binding,competition with immobilised ligand,1 µM,0.8%
c1cncc(-c2cccc(Nc3nccc(NC4CCCCC4)n3)c2)c1,binding,competition with immobilised ligand,10 µM,47%
Cc1cnc(Nc2ccc(C(=O)N3CCC(N4CCCC4)CC3)cc2)nc1-c1cc2ccccc2s1,binding,competition with immobilised ligand,1 µM,0.1%
FC(F)(F)Oc1cccc(-c2cnc3ccc(-c4ccncc4)nn23)c1,cell-free assay,competition with immobilised ligand,5 µM,12%
CN(C)c1nccc(-c2cnn3ncccc23)n1,binding,,1 µM,76%
COc1cnc(Nc2cccc(S(N)(=O)=O)c2)nc1N1CCN(c2ccccc2)C(=O)C1,binding,competition with immobilised ligand,1 µM,98%
O=C(NCCCN1CCOCC1)c1ccc(Nc2ncc(Cl)c(-c3ccc(Cl)s3)n2)cc1,binding,competition with immobilised ligand,1 µM,0.85%
COc1cc(-c2cn(C3CCc4c(F)cccc4N(CC(F)(F)F)C3=O)nn2)ccc1-n1cnc(C)c1 (stereo not shown),cell-free assay,competition with immobilised ligand,1 µM,100%
C[C@H]1CCN(c2nccc(-c3cnn4ncccc34)n2)C1,binding,,1 µM,13%
CNC(=O)Nc1ccc2c(c1)CC[C@@]21OC(=O)N(CC(=O)N(Cc2ccc(F)cc2)[C@@H](C)C(F)(F)F)C1=O,cell-free assay,competition with immobilised ligand,1 µM,100%
N[C@@H]1CCN(c2nccc(-c3cnn4ncccc34)n2)C1,binding,,1 µM,100%
CCN1CCN(Cc2ccc(C(=O)Nc3ccc(C)c(Oc4ccc5c(c4)CC(=O)N5)c3)cc2C(F)(F)F)CC1,binding,competition with immobilised ligand,1 µM,100%
F[C@@H]1CCN(c2nccc(-c3cnn4ncccc34)n2)C1,binding,,1 µM,100%
CC1=C(C#N)[C@@H](c2ccc3[nH]nc(C)c3c2)C(C#N)=C(c2ccc(Cl)cc2)N1,cell-free assay,competition with immobilised ligand,1 µM,100%
Nc1ncc2c(n1)-c1c([nH]c3ccc(C#CC4CC4)cc13)CCCC2,binding,competition with immobilised ligand,1 µM,98%
Cc1c(C(=O)O)cc(-c2ccc(C3CCNCC3)cc2)c2ccc(-c3ccc(C(F)(F)F)cc3)cc12,cell-free assay,competition with immobilised ligand,1 µM,99%
O=C(NCC1CCOCC1)c1n[nH]cc1NC(=O)c1c(F)cccc1F,binding,competition with immobilised ligand,1 µM,94%
C[C@@]1(Cc2ccc(C#N)cc2)C(=O)N(c2cc(Cl)cc(Cl)c2)c2ncc(C(=O)NC3(c4nc(C5CCC5)no4)CC3)n21,cell-free assay,competition with immobilised ligand,1 µM,91%
COc1ccnn2ncc(-c3ccnc(N(C)C)n3)c12,binding,,1 µM,96%
O=C(Nc1cccnn1)N1CCC(=Cc2cccc(Oc3ccc(C(F)(F)F)cn3)c2)CC1,cell-free assay,competition with immobilised ligand,1 µM,79%
c1cnn2ncc(-c3ccnc(N4CCC45COC5)n3)c2c1,binding,,1 µM,100%
